Source: PubChem BioAssay
A selection: hits, their analogues and other compounds. The true share with any hit is near 8.9%.
MT stabilize HCS = microtubule stabilizers in HeLa cells, primary screen, imaging, high-content imaging; HeLa tubulin immunostaining HCS, 24 h; share of cells brighter than vehicle mean+2SD; % tubulin-high responders, % at 10 µM; 200,000 compounds, 0.83% hits; AID 2205, 2009;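 active means plate Z-score above 3 for both tubulin-high and condensed-nucleus cell shares, with cell loss under 80%, at 10 µM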;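 further: anti alpha tubulin signal scored within the nucleus-defined area of each cell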
L major viab = Leishmania major promastigote growth inhibition, primary screen; Leishmania major promastigotes, resazurin fluorescence viability; inhibition, % at 10 µM; 200,000 compounds, 9% hits; AID 1063, 2008; in the data active means inhibition above about 50%;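 further: promastigotes grown with compound for 44 hours at 28 °C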
bCat nuc transl = modulators of beta-catenin nuclear translocation, primary screen, imaging, HeLa cells, immunofluorescence, high-content. AID 1665, 2009. 190,000 compounds, 0.3% hits. nuclear translocation activity, % at 5 µM;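 active means nuclear translocation activity above 50% at 5 µM, with a well cell count of 50 or more; inconclusive means wells under 50 cells across six images, flagged as toxic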;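 further: per-cell ratio of nuclear to cytoplasmic median beta-catenin stain intensity; plate controls were DMSO negative control for no effect and GSK-3 inhibitor IX positive control for full effect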
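Test system: human HeLa cells, native beta-catenin. Compound dosing: 5 µM primary single dose, 0.1% DMSO, 0.02–20 µM confirmation series. Incubation: compound exposure 24 h at 37°C. Detection: beta-catenin immunostaining with DAPI counterstain, 20x imaging, 6 fields/well. Read-out basis: Nuclear/cytoplasmic beta-catenin signal ratio, % activation.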
HSV augment = enhancers of HSV replication in host cells, fold increase, host cell viability; HSV replication augmentation in cells; 220,000 compounds, 0.005% hits; maximum fold increase; in the data active means maximum fold increase above about 1.5; inconclusive means no clear call, values can overlap the other calls; tested in PC3 cells
Dynein cargo inh = inhibitors of GR-EGFP nuclear translocation, primary screen, dynein cargo transport inhibitor project, imaging, high-content, 3617.4 mouse cells. test concentration mostly 20 µM; stimulated with dexamethasone, 1 µM; active compounds read low. z-score, hits read low. 220,000 compounds, 0.47% hits;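 active means plate z-score of nuclear minus cytoplasmic receptor signal below a set negative limit, without overly bright fluorescence or cell loss, cut at about -3.5 in these data, passing the limit was not always enough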;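 further: z-score of nuclear minus cytoplasmic ring GR-EGFP intensity difference per well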
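medium = tetracycline-free induction medium containing charcoal-stripped FBS | probe or stimulus = dexamethasone, 1.0 µM final | timing = 48 h induction, then 1 h compound, then 30 min agonist, 37 °C | detection = automated 10x imaging of fixed Hoechst-stained cells | read-out basis = nuclear versus cytoplasmic GR-EGFP signal, averaged per well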
* marks the source's active call; other numbers are inactive results; i = inactive; ? = inconclusive; · = no result shown.

SMILES	MT stabilize HCS	L major viab	bCat nuc transl	HSV augment	Dynein cargo inh
O=C(NCC(c1cccnc1)N1CCN(c2ccccc2)CC1)c1ccc2c(c1)OCO2 (centres undefined)	2	88*	·	i	-0.58
S=c1[nH]c2ccc3ccccc3c2[nH]1	2	-6	1	i	-0.55
CN(CC(=O)Nc1ccccc1F)CC(=O)Nc1ccc(F)c(F)c1F	4	-8	8	i	0.42
CCOC(=O)c1[nH]ncc1CN1CCCC(C(=O)c2ccc(C(C)(C)C)cc2)C1 (centres undefined)	1	74*	-1	i	-0.49
CN1CCC(NC(=O)c2cccs2)CC1	4	-9	2	i	-0.6
COc1cc(CNCc2ccccn2)ccc1OCc1ccc(Cl)c(Cl)c1	3	100*	5	i	1
CCn1c(COc2ccc(=O)n(-c3ccccc3)n2)nnc1SCc1ccccc1	1	-8	-5	i	·
CCO[C@H]1OC(C(=O)N2CCN(Cc3ccc4c(c3)OCO4)CC2)=C[C@@H](C2CC2)[C@@H]1CCCO	3	77*	-1	i	0.41
Cn1ncc(Br)c1NC(=O)Nc1ccc(OC(F)(F)F)cc1	·	·	0	i	0.4
COc1cccc(OCCOCCN(C)CCO)c1	7	-2	0	i	0.43
O=C(COc1ncnc2c(Cl)cc(Cl)cc12)Nc1cc([N+](=O)[O-])ccc1Cl	2	52*	·	i	-0.014
O=C(/C=C/Nc1ccc(F)c(Cl)c1)c1ccco1	2	1	·	i	1.4
O=C(O)/C=C/c1nc(-c2ccccc2)n2ccccc12	5	2	3	i	-0.79
c1ccc2c(c1)oc1c(NCCCN3CCOCC3)ncnc12	2	96*	-4	i	0.64
COc1ccc(OC)c(NC(=S)NCCC(c2ccccc2)c2ccccc2)c1	4	44	·	?	-0.65
COc1ccc(OC)c(C2C(C(=O)Nc3nc4ccccc4s3)=C(C)NC3=C2C(=O)CCC3)c1 (centres undefined)	5	98*	1	i	0.019
COCOc1ccc(-c2cc(=O)c3c(O)cc(OCOC)cc3o2)cc1	·	·	·	i	·
CCOC(=O)CCc1c(C)nc(SCCN2CCCC2)c(C#N)c1C	5	81*	-1	i	0.4
O=C(Cn1nnc2ccccc21)OCc1ccccc1	2	0	-1	i	2.2
Cn1c(NCC(O)CO)nc2c1c(=O)n(Cc1ccc(Cl)c(Cl)c1)c(=O)n2C (centres undefined)	3	73*	-1	i	-0.33
O=C(OCCNC(=O)c1cc2ccccc2oc1=O)c1cccnc1	3	5	-2	i	-0.43
O=C(/C=C/c1ccccc1)c1cc(Br)ccc(=O)c1O	3	77*	·	?	-1.3
c1ccc(CN2OCC3Cn4c(nc5ccccc54)C32)cc1 (centres undefined)	·	·	-2	i	-0.59
CN1CCN(CC(=O)Nc2ccc(Oc3ccccc3)cc2)CC1	5	38	2	i	0.22
O=C1/C(=C/c2cccnc2)CCc2c1[nH]c1ccccc21	4	47	0	i	-0.56
SMILES	MT stabilize HCS	L major viab	bCat nuc transl	HSV augment	Dynein cargo inh
Cc1cc(Cl)cc(Br)c1OCCCNCC(C)O (centres undefined)	5	30	1	i	-0.04
COc1ccc(N(C(=O)/C=C/c2ccc(OC)c(OC)c2)C2=CC3CCC(C2)N3C)cc1 (centres undefined)	2	100*	-3	i	0.043
CC12CCC(C(=O)N(CSC(=S)N/N=C\c3ccccc3O)C1=O)C2(C)C (centres undefined)	4	85*	0	i	-0.49
CC12CCCCC1c1ccccc1C(=NCC(=O)O)N2 (centres undefined)	6	22	-2	i	1.1
COc1ccc(/C=N/NC(=O)c2nn(-c3ccccc3)c(=O)c3c(N)scc23)cc1	2	83*	-2	i	-0.53
Cc1ccc(/C=C/C(=O)c2ccccc(=O)c2O)cc1C	6	97*	0	i	-0.16
COC(=O)CSc1nnc(CSc2nc(C)cc(C)n2)o1	2	-5	-3	i	-0.28
CCOC(=O)c1ccc(N=c2sc(C(=O)OC)cc(=O)n2Cc2ccc3c(c2)OCO3)cc1	5	100*	4	i	-3
CC1=C(C(N)=O)C(c2cccnc2)n2nc(-c3cccc(C)c3)nc2N1 (centres undefined)	3	85*	·	i	-0.47
O=C1c2cccc3cccc(c23)C(=O)N1CC1CCN(CC(O)COCc2ccc3c(c2)OCO3)CC1 (centres undefined)	4	90*	·	i	0.33
CCOC(=O)c1c(-c2ccc(OC)cc2)csc1NC(=O)C1CCCO1 (centres undefined)	2	52*	5	i	0.11
CC(=O)c1cccc(S(=O)(=O)NCC2CCCCC2)c1	5	-5	-1	i	0.51
CC(C(=O)NN)c1ccc([N+](=O)[O-])cc1 (centres undefined)	2	-1	-1	i	-1
CCOC(=O)C1CCCN(c2nnnn2-c2ccccc2)C1 (centres undefined)	5	-8	-6	·	-0.7
CCOc1cc(CNCCc2ccc(S(N)(=O)=O)cc2)cc(Cl)c1OCc1ccccc1	2	101*	5	i	-3
COC(=O)C1=C(N)Oc2cc(C)n(Cc3ccccc3)c(=O)c2C1c1ccccc1 (centres undefined)	3	11	·	i	-0.84
CCC(=C(c1ccc(OC)cc1)c1ccc(OC)cc1)c1cn(CC(O)CN2CCN(C)CC2)c2ccccc12 (centres undefined)	1	100*	22	·	0.78
CC(=O)C1=C(O)CC(c2ccccc2)CC1=NCCc1c(C)[nH]c2ccc(C)cc12 (centres undefined)	5	-3	-2	i	-0.39
C=CCOC(=O)C1=C[C@H](c2coc3ccccc3c2=O)[C@@H](CCCO)[C@H](OCC)O1	3	-3	-3	i	-0.54
Cc1ccc(S(=O)(=O)N(CC(=O)NCc2ccco2)C2CCCCC2)cc1	3	12	-1	i	-0.19
O=C(Nc1cccc2ccccc12)c1nn(C23CC4CC(CC(C4)C2)C3)cc1[N+](=O)[O-]	4	81*	-2	i	0.39
O=c1[nH]c(CN2CCN(c3ccccc3)CC2)nc2scc(-c3ccccc3)c12	20*	67*	·	i	-0.74
Cc1ccc(COc2ccc(/C=N/O)cc2)cc1	1	58*	-4	i	0.24
Cc1cc(C)cc(N(C(=O)CCC(=O)Nc2cc(C)on2)C(C(=O)NC2CCCC2)c2ccco2)c1 (centres undefined)	2	88*	-1	i	-0.035
CCNC(=S)N/N=C/c1ccc(C#N)cc1	5	-2	2	i	1.6
CCC(CC)NC(=O)COC(=O)c1ccc(OCc2ccc(C(C)=O)cc2OC)c(OC)c1	3	34	0	i	0.71
O=C1c2ccccc2NC(c2ccc(O)cc2)N1Cc1ccco1 (centres undefined)	2	-6	-1	i	-0.53
